Measurements published in the EternaBench riboswitch data.

Tested on: MS2 coat protein
Test: apparent Kd, MS2 coat protein; higher = weaker binding; RNA-MaP array; FMN 200 µM where present
In short: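 Green signal from SNAP-549-labelled MS2 coat protein was normalised to red-channel RNA signal and to the median Fmax of control clusters. The protein was titrated from 0.7 or 1.5 nM, doubling to 3 µM, without and then with constant ligand, over designs transcribed by stalled E. coli RNA polymerase on Illumina sequencing-chip clusters, in 100 mM Tris-HCl pH 7.5, 80 mM KCl, 4 mM MgCl2, BSA, DTT, yeast tRNA and Tween-20. The apparent Kd is the median of filtered per-cluster binding-curve fits.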

[1] = designed as: OFF switch for flavin mononucleotide, no ligand
[2] = ligand present: flavin mononucleotide, designed as: OFF switch for flavin mononucleotide
[3] = designed as: ON switch for flavin mononucleotide, no ligand
[4] = ligand present: flavin mononucleotide, designed as: ON switch for flavin mononucleotide

Row | Sequence | apparent Kd [1] [nM] | apparent Kd [2] [nM] | apparent Kd [3] [nM] | apparent Kd [4] [nM]
1 | UGACUGAUAUAGAAGGGUAUGUGGGAAUUACAUGAGGAUCACCCAUGUUUUAUAGGAUAUGUAUAUAGUUUUUAAUCAAGUUUA | 48.2 | 36.8 |  | 
2 | CGAUAUUAUGCAGGAUAUCUCCCUUGAAUGCGGAGAGAAGGGCAUAGGGAGACAUACGCCUUAUUACAUGAGGAUCACCCAUGU | 9.4 | 8.29 |  | 
3 | CUCUUGGCAGGAUAUGCAAUUUUAGACAUGAGGAUCACCCAUGUGAUCAUUCCAUAUUAUGCAGAAGGGCCUAAAC | 48.2 | 320 |  | 
4 | GCAGCUCCUGACAUGAGGAUCACCCAUGUUUAAUUAUUAAAUCAGGAUAUCCUCUCGAAACGAGAGGAGAAGGGAUAAGCUGCU |  |  | 4.83 | 5.33
5 | GUAAAUCAUGUAGGAUAUGCAUGGCGAAGCUACGCAGAAGGACAUGAGGAUCACCCAUGUCUGUCCGUCUGGAUACAGACGGAC | 24.6 | 195 |  | 
6 | UAGGACUACGUAGGAUAUGUAGUUGAUUUCUACAUGAGGAUCACCCAUGUUUGCAUUUUAUUAGGACAGAAGGACGUGGUAAAU |  |  | 16.1 | 7.36
7 | CUCACGUUAGUAGGAUAUCCGACAUGAGGAUCACCCAUGUCACUGCGUCGCUAAGGUAGAUGCAAGGAGAAGGGCUGAUAAAUA |  |  | 259 | 124
8 | GGUACUCAAAGAGUACCAAUACGAACAUGAGGAUCACCCAUGUAGGAUAUGCUACUCGAAGAGUAGCAGAAGGACAUGUGCCUA | 16.9 | 113 |  | 
9 | UUAAUUAAUUAAUUAUACAUGAGGAUCACCCAUGUAAGUGAUCAGGAUAUCAGCUCGAUUAGAGCUGAGAAGGGAUCCAUGUAA |  |  | 109 | 81.3
10 | GGAUAGGACAGAGGAUAUACAGAUAGGAUCUACUAUCAAACAAUCCUGACAUGAGGAUCACCCAUGUAGAAGGCUGUCCUAUCG | 24.6 | 85.1 |  | 
11 | AUUUGCCUAGGAUAUACUCGGGCCCGCUCAUACUCCAAUGGACAUGAGGAUCACCCAUGUAGAAGGAGGAACCA | 16 | 20 |  | 
12 | CAAUUUAUGUCAGGAUAUACAAUACAAUGAUUAGUAGAAGGGAUUAAUACAUGAGGAUCACCCAUGUCAUGUGUCAUCGUAACC | 22.3 | 17.4 |  | 
13 | AUGUCUUAGUAGAAGGGACAUCGGCUGGUAAGCAUCAUCUCCUUCUCACAUGAGGAUCACCCAUGUCAGGAUAUACUAAGAUAC |  | 38.5 |  | 
14 | CGAUGUUAUGCAGGAUAUCUCUCUUGAUUGAGGAGAGAAGGGCAUAGGGAGACAUACGCCUUAUUACAUGAGGAUCACCCAUGU | 9.47 | 7.85 |  | 
15 | UAAAUAUUAAAAGGAUAUUCAUACCGGAAACGGACAUGAGGAUCACCCAUGUGGCGAAAGCCUUGGGAGAAGGUAUUAUAAAAU |  |  | 333 | 248
16 | UUGGACGUCGUAGGAUAUGUAGGAUAUUCCUACAUGAGGAUCACCCAUGUUGACAUGGAAGGAGGACAGAAGGACGAUGUCCAU |  |  | 524 | 23.3
17 | GCGUCAGAAUUAAUUGUGACAGACAGAAGGCAAUAGUAUGUGUCCGACAUGAGGAUCACCCAUGUUGAGGAUAUGUCUUGACGC | 4.76 | 5.87 |  | 
18 | GCACAUGAGGAUCACCCAUGUGGUCCAGAAGGCCAGAGGGCUUGCUUUUCGCAGGCCUUUCAAAUGGAGGAUAUGGAGGGUUCU |  |  | 207 | 42.7
19 | CUUGUGUUAGGAUAUGCGUUUCCGGUACGUCACCGGAUCUGGCAGAAGGGACAUGAGGAUCACCCAUGUUUGGC | 46.6 | 30.3 |  | 
20 | GGUACCCUGGUUCUUCAAAAUACAUGAGGAUCACCCAUGUACUAGGAUAUCGCGCGAACCCUCGCUGAGAAGGAGUCGAUGGGC | 22 | 23.4 |  | 
21 | AUUAUAUAGAAAGGAUAUAGAUUAUUAUUUUAACAUGAGGAUCACCCAUGUAGCCUUAUGUAUAACUAGAAGGUUCAUUUAUUA | 72.8 | 94.4 |  | 

Row | Sequence | apparent Kd [1] [nM] | apparent Kd [2] [nM] | apparent Kd [3] [nM] | apparent Kd [4] [nM]
22 | CUCCUCGUGUCGAACAUGAGGAUCACCCAUGUAAUGGGCACCGAGGAUAUCCCGCUGGCGUUAUGGGAGAAGGCGGUGGAUUUA | 42.6 | 40.2 |  | 
23 | UGAUAGGACAGAGGAUAUACGGAUAGGAUCUACUAUCUUCCUUAAAUAACAUGAGGAUCACCCAUGUAGAAGGCUGUCCUAUCU | 18.2 | 65.2 |  | 
24 | GGGUACCUGACAUGAGGAUCACCCAUGUCGUGCCUCUGCGGCAAGGAUAUGAUCGCUCGUGUAGGUCAGAAGGUGCCGUUGUUA |  |  | 66.2 | 6.7
25 | GGAUAGGACAGAGGAUAUACGUGCGAGAGAUACUAGCAAAAUUUCCUCACAUGAGGAUCACCCAUGUAGAAGGCUGUCCUAUCG | 162 | 195 |  | 
26 | ACCGUAUGAACAUGAGGAUCACCCAUGUAUCCGAAAAGGAAUGAGGAUAUCGAUAGCAAAGCUAUCGAGAAGGCAUGGGACGGU |  |  | 742 | 389
27 | AAUUUAAUACAUGAGGAUCACCCAUGUAAAUUAAUUAAGAUCUAGGAUAUCAGCUCGAUUAGAGCUGAGAAGGAGAUCACAUGU |  |  | 16.6 | 13.2
28 | GAGUGACAUGAGGAUCACCCAUGUGAGGAUAUCGGACGGACCAAAUUAACAUCCGCCGCGAGAAGGCACAUCGG | 78.7 | 24.5 |  | 
29 | GGGUUUGGAGGAUAUACAUGAGGAUCACCCAUGUAGGGCCCGGGUAUUCCCGGGCCCUGUAGAAGGCCGGGCCC | 14.1 | 16.5 |  | 
30 | GGUGGGUUGCUGCCGGCACAUGAGGAUCACCCAUGUUUUGGGAAGGAUAUGGUACCUUUUUGGUGCCAGAAGGUCCCGUUGGUG |  |  | 733 | 1000
31 | GCAGCGCCUGACAUGAGGAUCACCCAUGUUAGAUUGUUAAGUCAGGAUAUAGUCUAGAAACUAGACUAGAAGGGAUUUGCUGCU |  |  | 9.08 | 6.83
32 | ACAUGAGGAUCACCCAUGUAGAAUGAAGAAGGUAGAUACUUGUGACUCACCCAUGUACAUAGGACUAAGGAUAUUCUAAUAAUU |  |  | 26.3 | 13
33 | UGCCAGGAGGAGAAGGGAGCACAUGAGGAUCACCCAUGUGGUCCGGGCUGCUCAGGAUAUCCUAACUGUACGCAUUACUACGAA | 119 | 23.2 |  | 
34 | UAUAUGUCAGGAUAUCGAUUGGUACGGGAUUCGGUACUGGUUGAGAAGGGACAUGAGGAUCACCCAUGUUUUUC | 37.8 | 162 |  | 
35 | AUAUCUUGUCGAGGAUAUGUUGUAUUGAUCUGAAAACAUGAGGAUCACCCAUGUAUACGGUGGGAACAGAAGGUGGAUGUAGAA | 318 | 356 |  | 
36 | AGGUUGUGAGGAUAUUAGUUAUAUGAAUGGAGGAGUAUGGCUGAGAAGGCACAUGAGGAUCACCCAUGUAGAUC | 120 | 420 |  | 
37 | UUUUAACAUGAGGAUCACCCAUGUGAGGAUAUCGUAUUUUUUAUUAAUAUUAAUAAAACGAGAAGGCACAUUUU | 95.5 | 97.3 |  | 
38 | UUAGAUAGGUCAGGAUAUCGAUUAUUGUAUAGUAUGAUUUACAUGAGGAUCACCCAUGUUAAAUACGAGAAGGGACGUUAGAUU | 26.5 | 19 |  | 
39 | AAUGGGCAGCAGAAGGCAUGUCUACGGACAUGAGGAUCACCCAUGUAGUGAAGCCGAAAGGCGCAUGAGGAUAUGCUGCCCUAA |  |  | 131 | 8.45
40 | AGCAGACGAGGAUAUAGAUUUGUUAACAUGAGGAUCACCCAUGUGAUCGAUUUUUCAUAUUUAGAAGGUGUCUGCU | 83.3 | 392 |  | 
41 | CCUCUACAUGAGGAUCACCCAUGUGAGGAUAUGCGAGGCGCACUCGAUGAGCGCGCCGGUAGAAGGCAUGUGGU | 24 | 55 |  | 
